Reference: ChEMBL document CHEMBL2417390 (J Med Chem, 2013)

Legend:
[1] = target: T1, Steroid 17-alpha-hydroxylase/17,20 lyase (Homo sapiens, UniProt P05093); assay: Inhibition of human CYP17
T1 sequence (P05093 whole entry): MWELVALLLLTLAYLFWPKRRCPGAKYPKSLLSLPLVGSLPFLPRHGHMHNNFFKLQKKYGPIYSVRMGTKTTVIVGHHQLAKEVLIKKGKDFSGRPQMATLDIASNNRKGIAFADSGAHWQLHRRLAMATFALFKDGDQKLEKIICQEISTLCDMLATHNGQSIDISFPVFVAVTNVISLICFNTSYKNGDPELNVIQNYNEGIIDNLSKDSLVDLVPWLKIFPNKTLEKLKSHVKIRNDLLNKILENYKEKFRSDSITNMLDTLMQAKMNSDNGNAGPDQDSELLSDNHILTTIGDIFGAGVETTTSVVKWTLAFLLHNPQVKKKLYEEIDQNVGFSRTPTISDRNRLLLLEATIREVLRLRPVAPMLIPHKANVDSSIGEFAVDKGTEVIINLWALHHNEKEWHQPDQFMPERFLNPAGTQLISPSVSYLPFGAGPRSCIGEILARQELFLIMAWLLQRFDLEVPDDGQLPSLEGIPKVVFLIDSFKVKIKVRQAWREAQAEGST
How it was run: (§1)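 Human CYP17 was recombinantly expressed in E. coli. The substrate was progesterone at 25 µM, with NADPH as cofactor.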

[2] = target: T2, Cytochrome P450 11B1, mitochondrial (Homo sapiens, UniProt P15538); assay: Inhibition of human CYP11B1 expressed in hamster V79MZh cells using [1,2-3H]-11-deoxycorticosterone as substrate; type: cell-based
T2 sequence (P15538 whole entry): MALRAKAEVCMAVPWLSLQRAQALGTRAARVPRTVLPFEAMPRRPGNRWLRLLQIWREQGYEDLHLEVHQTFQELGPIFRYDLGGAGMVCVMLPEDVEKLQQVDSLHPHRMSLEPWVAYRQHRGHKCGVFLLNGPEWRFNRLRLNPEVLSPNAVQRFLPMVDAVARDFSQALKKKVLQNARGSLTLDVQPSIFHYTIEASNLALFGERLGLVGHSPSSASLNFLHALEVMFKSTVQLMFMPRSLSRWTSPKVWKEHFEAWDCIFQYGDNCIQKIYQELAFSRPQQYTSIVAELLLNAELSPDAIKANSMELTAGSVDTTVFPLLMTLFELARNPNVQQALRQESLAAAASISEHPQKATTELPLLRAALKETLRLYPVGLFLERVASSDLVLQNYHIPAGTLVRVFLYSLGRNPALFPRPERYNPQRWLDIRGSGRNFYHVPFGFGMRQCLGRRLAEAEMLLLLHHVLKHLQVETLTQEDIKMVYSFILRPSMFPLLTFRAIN

Cytochrome P450 3A4 = Cytochrome P450 3A4 (Homo sapiens, UniProt P08684); assay: Inhibition of recombinant CYP3A4 (unknown origin) expressed in baculovirus-infected insect microsomes; type: ADME, Microsome
Cytochrome P450 3A4, sequence (P08684 whole entry): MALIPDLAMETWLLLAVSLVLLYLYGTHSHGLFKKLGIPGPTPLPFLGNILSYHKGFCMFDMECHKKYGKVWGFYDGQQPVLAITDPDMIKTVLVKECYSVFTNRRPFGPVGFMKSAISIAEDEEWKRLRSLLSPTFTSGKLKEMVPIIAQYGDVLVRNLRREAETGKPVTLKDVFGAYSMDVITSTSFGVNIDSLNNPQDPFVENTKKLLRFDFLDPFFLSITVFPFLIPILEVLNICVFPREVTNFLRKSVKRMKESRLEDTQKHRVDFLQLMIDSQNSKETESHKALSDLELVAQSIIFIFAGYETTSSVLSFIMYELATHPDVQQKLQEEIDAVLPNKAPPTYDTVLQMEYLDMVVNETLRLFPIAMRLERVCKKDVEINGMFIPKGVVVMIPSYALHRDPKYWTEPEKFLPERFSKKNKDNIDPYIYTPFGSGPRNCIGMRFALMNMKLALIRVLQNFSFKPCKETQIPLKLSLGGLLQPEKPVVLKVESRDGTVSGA
How it was run: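 Recombinant CYP3A4 in baculovirus-infected insect microsomes (Supersomes), assayed following the supplier's protocol.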

Aromatase = target: T3, Aromatase (Homo sapiens, UniProt P11511); assay: Inhibition of CYP19 in human placental microsomes using [1beta-3H]androstenedione as substrate by 3H2O-method; set-up: species or system Placenta
T3 sequence (P11511 whole entry): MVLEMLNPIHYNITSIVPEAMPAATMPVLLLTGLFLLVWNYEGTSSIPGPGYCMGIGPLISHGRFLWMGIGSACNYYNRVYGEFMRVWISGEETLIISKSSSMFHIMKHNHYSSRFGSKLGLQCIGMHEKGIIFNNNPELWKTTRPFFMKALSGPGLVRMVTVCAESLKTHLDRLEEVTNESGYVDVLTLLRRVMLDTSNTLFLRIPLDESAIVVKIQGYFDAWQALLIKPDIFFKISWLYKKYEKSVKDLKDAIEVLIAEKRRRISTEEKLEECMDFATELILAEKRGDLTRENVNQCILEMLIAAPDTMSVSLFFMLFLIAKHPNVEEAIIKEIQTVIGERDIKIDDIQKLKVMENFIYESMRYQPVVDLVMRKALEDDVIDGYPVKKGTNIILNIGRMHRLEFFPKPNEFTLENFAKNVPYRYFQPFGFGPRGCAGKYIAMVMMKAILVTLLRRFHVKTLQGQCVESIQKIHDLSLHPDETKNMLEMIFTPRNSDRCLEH
How it was run: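 Human placental microsomes as the aromatase source. Product formation was read by the 3H2O release method with [1β-3H]androstenedione at 500 nM as substrate.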

Homo sapiens = species on record: Homo sapiens; assay: Selectivity factor, ratio of IC50 for human CYP11B1 to IC50 for human CYP11B2
[3] = target: T1, Steroid 17-alpha-hydroxylase/17,20 lyase; assay: Inhibition of human CYP17 expressed in Escherichia coli using 1,2[3H]-progesterone as substrate in presence of NADPH; how it was run: as §1
[4] = target: T4, Cytochrome P450 11B2, mitochondrial (Homo sapiens, UniProt P19099); assay: Inhibition of human CYP11B2 expressed in hamster V79MZh cells using [1,2-3H]-11-deoxycorticosterone as substrate; type: cell-based
T4 sequence (P19099 whole entry): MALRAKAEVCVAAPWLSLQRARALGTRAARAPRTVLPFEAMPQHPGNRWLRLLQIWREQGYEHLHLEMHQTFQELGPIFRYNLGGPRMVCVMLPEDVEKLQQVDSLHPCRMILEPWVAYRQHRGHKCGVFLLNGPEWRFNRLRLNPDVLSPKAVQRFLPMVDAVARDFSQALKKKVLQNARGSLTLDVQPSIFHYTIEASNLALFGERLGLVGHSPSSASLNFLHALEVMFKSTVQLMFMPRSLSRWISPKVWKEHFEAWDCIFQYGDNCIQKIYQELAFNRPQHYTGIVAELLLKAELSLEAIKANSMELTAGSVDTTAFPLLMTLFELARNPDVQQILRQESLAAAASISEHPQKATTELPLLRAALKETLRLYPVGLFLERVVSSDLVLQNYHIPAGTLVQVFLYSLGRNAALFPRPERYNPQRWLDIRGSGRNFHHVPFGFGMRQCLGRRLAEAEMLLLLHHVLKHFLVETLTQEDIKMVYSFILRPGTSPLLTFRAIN

[5] = target: T4, Cytochrome P450 11B2, mitochondrial; assay: Inhibition of human CYP11B2
[6] = target: T1, Steroid 17-alpha-hydroxylase/17,20 lyase; assay: Inhibition of human CYP17 expressed in Escherichia coli using 1,2[3H]-progesterone as substrate at 2000 nM in presence of NADPH relative to control; conditions: read-out: INH

SMILES	IC50 [1] [nM]	IC50 [2] [nM]	IC50 (Cytochrome P450 3A4) [µM]	IC50 (Aromatase) [nM]	Ratio IC50 (Homo sapiens)	IC50 [3] [nM]	IC50 [4] [nM]	IC50 [5] [nM]	inhibition at 2 µM [6] [%]
c1cncc(-c2ccc3ccccc3c2)c1	3000	–	–	–	–	–	–	–	–
COc1cncc(-c2ccc3ccc(OC)cc3c2Cl)c1	–	447	> 10	> 2000	19	94	24	–	–
Oc1ccc2ccc(-c3cncc(F)c3)c(Cl)c2c1	–	450	3.58	> 2000	15	525	33	–	–
Oc1ccc2ccc(-c3cccnc3)c(F)c2c1	–	1160	1.26	> 2000	39	523	30	–	–
COc1ccc2ccc(-c3cccnc3)cc2c1	721	–	–	> 2000	–	–	–	68	–
Oc1ccc2ccc(-c3cncnc3)c(Cl)c2c1	–	2430	2.15	> 2000	110	1520	22	–	–
COc1cncc(-c2ccc3ccc(O)cc3c2Cl)c1	–	245	4.2	> 2000	16	185	15	–	–
Oc1ccc2ccc(-c3cncc4ccccc34)c(Cl)c2c1	–	238	1.74	> 2000	4	1030	66	–	–
Oc1ccc2ccc(-c3cccnc3)c(Cl)c2c1	–	235	1.76	> 2000	9	64	26	–	–
Oc1cncc(-c2ccc3ccc(O)cc3c2Cl)c1	–	2820	5.05	> 2000	104	16	27	–	–
COc1ccc2ccc(-c3cccnc3)c(Cl)c2c1F	–	2930	1.01	> 2000	104	147	28	–	–
COc1ccc2ccc(-c3cncc4ccccc34)c(Cl)c2c1	–	362	> 10	> 2000	7	294	54	–	–
COc1ccc2ccc(-c3cccnc3)c(F)c2c1	–	1610	> 10	> 2000	95	106	17	–	–
N#Cc1ccc(C2CCCc3cncn32)cc1 (stereo not drawn) [FADROZOLE]	–	–	–	–	–	–	–	–	< 5
COc1ccc2ccc(-c3cncc(F)c3)c(Cl)c2c1	–	1410	> 10	> 2000	37	454	38	–	–
COc1ccc2ccc(-c3cncnc3)c(Cl)c2c1	–	12300	> 10	> 2000	170	632	72	–	–
COc1ccc2ccc(-c3cncc(O)c3)c(Cl)c2c1	–	7100	6.72	> 2000	546	11	13	–	–
COc1ccc2ccc(-c3cccnc3)c(Cl)c2c1	–	–	3.56	> 2000	94	–	–	–	–
Oc1ccc2ccc(-c3cccnc3)c(Cl)c2c1F	–	224	> 10	> 2000	9	375	25	–	–
